Bioassay records deposited in PubChem by several laboratories.
Compounds with a hit are over-represented: about 3.9% of the library has one in this group of screens.
HSP90 inh = HSP90 inhibitors, primary screen, cell lysate, luminescence. Heat shock protein HSP 90 (rabbit reticulocyte lysate; luciferase refolding). Rabbit reticulocyte lysate, luciferase refolding luminescence, 3 h. inhibition, % at 5.6 µM. 290,000 tested, 0.91% active. AID 1789, 2009;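 active = inhibition above the screen-wide mean plus 3 SD, computed separately per campaign, cut at about 16% in these data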;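 note: 0% = DMSO wells and 100% = 60 µM geldanamycin wells; inhibitors lower the luminescence because luciferase stays unfolded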
HCV core dimer = inhibitors of HCV core protein dimerization, primary screen, biochemical, TR-FRET, high-throughput; TR-FRET GST/Flag-core106 dimerization, 1536-well; inhibition, % at 5 µM; 300,000 tested, 0.33% active;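 active = inhibition above the mean of all tested compounds plus 3 SD, set per screening campaign, cut at about 45% in these data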
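System: GST-tagged and Flag-tagged HCV core protein residues 1-106 / Input: core106 proteins, GST 13.5 nM and Flag 17 nM / Buffer or medium: KF-containing HEPES buffer, pH 7.45, DTT, CHAPS, BSA / Probe or stimulus: Eu-anti-GST and XL665-anti-Flag labelled anti-tag antibodies / Schedule: 4 h, 22.5 °C incubation / Technique: TR-FRET 671 and 617 nm emission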
HSF-1 act = HSF-1 activators, primary screen, NIH3T3-HGL cells, MG132 stress, luminescence, single point. NIH3T3-HGL HSF-1 luciferase reporter, 8 h; 100% = twice DMSO control signal. activation, % at 9 µM. 300,000 tested, 1.7% active. AID 504408, 2011;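 active = mean replicate activation of at least 50% with a set share of replicates each reaching 50%; inconclusive = only one of those two conditions met; inactive = mean below 50% and too few replicates reaching it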;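 note: 0% = median of the neutral control wells and 100% = twice that signal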
FID counter = compounds displacing fluorescent DNA intercalator, primary screen, artefact control for HCV NS3 helicase inhibitor project, biochemical, FID fluorescence; DNA fluorescent intercalator displacement; inhibition, % at 7.9 µM; 290,000 tested, 0.17% active; in the data active = inhibition above about 37%;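 note: 0% = vehicle and 100% = reference compound; higher means more ethidium bromide displaced from hairpin DNA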
HSF1 inh = HSF1 inhibitors in luciferase reporter cells, primary screen, cell-based, NIH3T3, luminescence. NIH3T3-HGL HSE-luciferase, MG132-induced, luminescence 8 h; stronger effect = lower value. 300,000 tested, 0.77% active. activity change, negative = inhibition, % at 7.5 µM (by protocol);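 active = more than half of replicate wells show activity change below -50%, luminescence cut by over half; inconclusive = some wells, but at most half, below -50%; inactive = no replicate well below -50%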;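 note: luciferase reports HSF-1 transcriptional activity via heat shock element; 0% = median of DMSO wells and -100% = zero luminescence signal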
NS3 helicase inh = inhibitors of HCV NS3 helicase, primary screen, biochemical, Cy5 molecular beacon fluorescence; AID 1800, 2009; NS3 helicase DNA unwinding; inhibition, % at 10.9 µM; 290,000 tested, 0.56% active; Hepatitis C virus NS3 helicase;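 active = inhibition above the mean of all tested compounds plus 3 SD, set per campaign, cut at about 35% in these data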;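 note: 0% = DMSO wells and 100% = thioflavine S control wells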
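Assay system – hepatitis C virus NS3 helicase domain fragment enzyme · Buffer or medium – MOPS pH 6.5, MgCl2, DTT, Tween20, BSA · Reagent – Cy5/quencher beacon DNA duplex and ATP to start · Compound – single 10.9 µM dose · Timing – 1 h at 25 °C · Technique – Cy5 beacon fluorescence read at start and 1 h · Measure – % inhibition of unwinding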
An asterisk follows results filed as active.

What do the screens show for `N#Cc1ccccc1OCc1nnc(-c2ccccc2Br)o1`?
HSP90 inh: 2.4; HCV core dimer: 0.8; HSF-1 act: 82.6*; FID counter: -16.9; HSF1 inh: 46.6; NS3 helicase inh: 10.1

Results for O=C(O)c1ccc(N/N=C/c2cccc(F)c2)cc1 ?
HSP90 inh: 2.6; HCV core dimer: -6.6; HSF-1 act: -10.9; FID counter: -8.4; HSF1 inh: -7.3; NS3 helicase inh: 6.3

Results for Cc1c(/C=N\NC(=O)c2ccc(F)cc2)cnn1C ?
HSP90 inh: -4.7; HCV core dimer: -6.3; HSF-1 act: -1.8; FID counter: -0.2; HSF1 inh: 10.3; NS3 helicase inh: 10.6

How did O=C(CSc1c2c(nc3ccccc13)CCCC2)NCc1ccco1 do in these assays?
HSP90 inh: 0.7; HCV core dimer: 15.1; HSF-1 act: 86.5*; FID counter: -13.1; HSF1 inh: 39.8; NS3 helicase inh: 15.7

What do the screens show for `Cc1cccc(/C(N)=N/OC(=O)c2ccoc2C)c1`?
HSP90 inh: 5.9; HCV core dimer: -19.0; HSF-1 act: 84.9*; FID counter: -6.1; HSF1 inh: 34.1; NS3 helicase inh: 8.7

Results for O=C1c2ccccc2C(=O)N1CCOc1ccccc1Cl ?
HSP90 inh: -1.6; HCV core dimer: -12.9; HSF-1 act: 71.1*; FID counter: -17.2; HSF1 inh: 30.6; NS3 helicase inh: -1.9

Results for N#C/C(=C/Nc1ccccc1)c1ccsc1 ?
HSP90 inh: 2.2; HCV core dimer: -4.0; HSF-1 act: 17.3; FID counter: -1.5; HSF1 inh: 9.1; NS3 helicase inh: 0.7

What do the screens show for `COc1ccc(/C=C/C(=O)NC(=S)NCc2ccccc2)cc1OC`?
HSP90 inh: 7.7; HCV core dimer: 3.6; HSF-1 act: 67.5*; FID counter: -9.5; HSF1 inh: 31.4; NS3 helicase inh: -9.3

What do the screens show for `COc1cccc2cc(CC(=O)c3ccccc3)c(=O)oc12`?
HSP90 inh: -5.4; HCV core dimer: 10.1; HSF-1 act: 13.5; FID counter: -11.6; HSF1 inh: 7.5; NS3 helicase inh: 7.6

What do the screens show for `O=c1c2ccccc2nnn1COc1ccc(F)cc1Cl`?
HSP90 inh: 3.5; HCV core dimer: -4.6; HSF-1 act: 83.7*; FID counter: -0.8; HSF1 inh: 62.0; NS3 helicase inh: -17.6

How did CCOC(=O)N/N=C(/c1ccccc1)C1CCCCC1 do in these assays?
HSP90 inh: 1.2; HCV core dimer: 1.0; HSF-1 act: -0.4; FID counter: -2.5; HSF1 inh: 2.8; NS3 helicase inh: -11.4

Results for O=c1cc(CSc2ccc(Cl)cc2)nc(-c2ccccn2)[nH]1 ?
HSP90 inh: -2.5; HCV core dimer: -0.8; HSF-1 act: 136.1*; FID counter: -24.0; HSF1 inh: 124.4; NS3 helicase inh: -5.7

What do the screens show for `CNC(=O)NC(=O)CSc1cccc(C(F)(F)F)c1`?
HSP90 inh: 1.8; HCV core dimer: 1.7; HSF-1 act: 27.5; FID counter: 0.5; HSF1 inh: 5.3; NS3 helicase inh: -1.6

How did O=C(NCCN1Cc2ccccc2C1=O)c1cccs1 do in these assays?
HSP90 inh: 1.8; HCV core dimer: -5.9; HSF-1 act: 61.5*; FID counter: 3.5; HSF1 inh: 41.9; NS3 helicase inh: 3.7

Results for CCn1cc(/C=C(\NC(=O)c2ccccc2)C(=O)N2CCOCC2)c2ccccc21 ?
HSP90 inh: 2.4; HSF-1 act: 20.4; FID counter: -28.3; HSF1 inh: 6.1; NS3 helicase inh: 1.4

What do the screens show for `COc1ccccc1C(=O)NCCC(=O)N1CCN(c2ccccc2O)CC1`?
HCV core dimer: -5.7; HSF-1 act: 5.5; HSF1 inh: 1.0
